Source: ChEMBL document CHEMBL4406921, “Discovery of Axelopran (TD-1211): A Peripherally Restricted μ-Opioid Receptor Antagonist” (ACS Med Chem Lett, 2019)

Key:
[1] = Permeability coefficient, Kp in human Caco2 cells; type: ADME, cell-based; conditions: Caco-2, read-out: Kp
[2] = target: Kappa-type opioid receptor (Cavia porcellus, UniProt P41144); experiment: Displacement of [3H]-DPN from guinea pig kappa opioid receptor expressed in CHO-K1 cell membranes by radioligand binding assay
Summary of the method: (§1)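 Membranes from CHO-K1 cells stably transfected with human recombinant μ or δ receptor, or guinea pig κ receptor; competition with [3H]-DPN radioligand; affinity reported as pKi.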

Mu-type opioid receptor [3] = target: T1, Mu-type opioid receptor (Homo sapiens, UniProt P35372); experiment: Antagonist activity at human recombinant mu opioid receptor expressed in CHO-K1 cell membranes assessed as intrinsic activity at 10 pM to 20 uM incubated for 30 mins in presence of Eu-GTP by DELFIA GTP binding assay relative to DAMGO
[4] = Half life in rat liver microsomes at 15 uM; type: ADME, Microsome
Mu-type opioid receptor [5] = target: T1, Mu-type opioid receptor; experiment: Displacement of [3H]-DPN from recombinant human mu opioid receptor expressed in CHO-K1 cell membranes by radioligand binding assay; summary of the method: as §1
[6] = target: Delta-type opioid receptor (Homo sapiens, UniProt P41143); experiment: Displacement of [3H]-DPN from recombinant human delta opioid receptor expressed in CHO-K1 cell membranes by radioligand binding assay; summary of the method: as §1
Mus musculus [7] = experiment: Inhibition of morphine-induced antinociceptive activity in po dosed ICR mouse administered via gavage pretreated with compound and 30 mins later injected with morphine and measured after 30 mins by hot plate test; type: functional
Summary of the method: (§2)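 Mice dosed orally; reversal of morphine-induced delay in intestinal transit, delay in gastric emptying, or hot plate antinociception measured; dose-dependent responses fitted to give ID50 in mg/kg.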

Mus musculus [8] = experiment: Inhibition of morphine-induced delays in intestinal transit in po dosed ICR mouse administered via gavage pretreated with compound and 30 mins later injected with morphine followed 5 mins later by ingestion of test meal and measured after 60 mins; type: functional; summary of the method: as §2
Mus musculus [9] = species: Mus musculus; experiment: Peripheral selectivity index, ratio of ID50 for inhibition of morphine-induced delays in gastric emptying in ICR mouse to ID50 for inhibition of morphine-induced delays in intestinal transit in ICR mouse; type: functional
Mus musculus [10] = experiment: Inhibition of morphine-induced delays in gastric emptying in po dosed ICR mouse administered via gavage pretreated with compound and 30 mins later injected with morphine followed 5 mins later by ingestion of test meal and measured after 60 mins; type: functional; summary of the method: as §2
[11] = AUC(0 to t) in Sprague-Dawley rat at 5 mg/kg, po administered via gavage; type: ADME, organism-based; conditions: in vivo
[12] = Oral bioavailability in Sprague-Dawley rat at 5 mg/kg administered via gavage; type: ADME, organism-based; conditions: in vivo
Mus musculus [13] = species: Mus musculus; experiment: Peripheral selectivity index, ratio of ID50 for inhibition of morphine-induced antinociceptive activity in ICR mouse to ID50 for inhibition of morphine-induced delays in intestinal transit in ICR mouse; type: functional
Summary of the method: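 Mice were dosed orally with antagonist at several doses and challenged with morphine. ID50 values were taken from dose-dependent reversal of morphine-induced hot plate antinociception (CNS) and of morphine-induced delay in intestinal transit (peripheral). The index is the hot plate ID50 divided by the intestinal transit ID50.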

[14] = Half life in human liver microsomes at 3 uM; type: ADME, Microsome
[15] = Half life in rat liver microsomes at 3 uM; type: ADME, Microsome
[16] = Half life in Sprague-Dawley rat at 5 mg/kg, po administered via gavage; type: ADME, organism-based; conditions: in vivo
[17] = Half life in dog liver microsomes at 3 uM; type: ADME, Canis lupus familiaris, Microsome
[18] = Cmax in Sprague-Dawley rat at 5 mg/kg, po administered via gavage; type: ADME, organism-based; design: dose 5 mg/kg, route oral; conditions: in vivo
[19] = read-out: ID50 (the source's name)

Delta-type opioid receptor, sequence (P41143 whole entry): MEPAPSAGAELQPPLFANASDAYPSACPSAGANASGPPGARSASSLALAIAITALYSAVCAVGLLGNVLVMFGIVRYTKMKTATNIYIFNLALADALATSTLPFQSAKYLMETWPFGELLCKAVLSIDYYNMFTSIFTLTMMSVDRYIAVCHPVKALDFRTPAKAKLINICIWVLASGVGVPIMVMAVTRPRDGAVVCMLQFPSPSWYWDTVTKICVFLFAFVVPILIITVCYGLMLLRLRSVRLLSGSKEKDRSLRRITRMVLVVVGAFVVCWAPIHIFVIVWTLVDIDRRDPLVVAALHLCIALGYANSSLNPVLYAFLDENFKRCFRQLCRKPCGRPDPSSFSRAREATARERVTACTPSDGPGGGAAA
Kappa-type opioid receptor, sequence (P41144 whole entry): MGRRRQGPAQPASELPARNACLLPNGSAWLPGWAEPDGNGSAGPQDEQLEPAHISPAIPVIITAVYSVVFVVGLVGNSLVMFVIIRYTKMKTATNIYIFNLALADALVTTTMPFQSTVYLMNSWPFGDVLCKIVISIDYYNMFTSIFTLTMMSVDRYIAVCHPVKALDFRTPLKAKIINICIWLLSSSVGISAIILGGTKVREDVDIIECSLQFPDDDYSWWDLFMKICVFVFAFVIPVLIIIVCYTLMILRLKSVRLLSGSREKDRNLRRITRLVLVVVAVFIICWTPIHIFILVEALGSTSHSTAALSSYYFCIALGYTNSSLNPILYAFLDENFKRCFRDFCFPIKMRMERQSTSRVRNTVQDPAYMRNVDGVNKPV
T1 sequence (P35372 whole entry): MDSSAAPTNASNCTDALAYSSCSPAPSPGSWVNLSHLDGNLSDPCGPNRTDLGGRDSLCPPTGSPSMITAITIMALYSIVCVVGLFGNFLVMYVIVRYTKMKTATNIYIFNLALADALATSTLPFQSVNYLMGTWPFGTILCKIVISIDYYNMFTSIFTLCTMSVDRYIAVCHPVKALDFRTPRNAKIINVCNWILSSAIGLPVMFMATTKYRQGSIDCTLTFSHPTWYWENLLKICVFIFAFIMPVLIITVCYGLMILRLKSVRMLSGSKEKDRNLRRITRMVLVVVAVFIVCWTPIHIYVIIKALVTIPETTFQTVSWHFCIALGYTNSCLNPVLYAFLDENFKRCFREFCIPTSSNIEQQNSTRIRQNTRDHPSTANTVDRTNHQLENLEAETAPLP

NC(=O)c1cccc([C@H]2C[C@H]3CC[C@@H](C2)N3CCN(CCCc2ccccc2)C(=O)CO)c1
Papp [1]: 26 ×10⁻⁶ cm/s
Ki [2]: 0.501 nM
Intrinsic activity (Mu-type opioid receptor [3]): -13%
half-life at 15 µM [4]: 0.533 h
Ki (Mu-type opioid receptor [5]): 0.794 nM
Ki [6]: 31.6 nM

NC(=O)c1cccc([C@H]2C[C@H]3CC[C@@H](C2)N3CCNCC2CCCCC2)c1
Ki [2]: 0.158 nM
Intrinsic activity (Mu-type opioid receptor [3]): 12%
half-life at 15 µM [4]: 0.7 h
Ki (Mu-type opioid receptor [5]): 0.251 nM
Ki [6]: 6.31 nM

NC(=O)c1cccc([C@H]2C[C@H]3CC[C@@H](C2)N3CCN(CC2CCCCC2)C(=O)C(F)(F)F)c1
Ki [2]: 1 nM
Intrinsic activity (Mu-type opioid receptor [3]): 9%
half-life at 15 µM [4]: 0.05 h
Ki (Mu-type opioid receptor [5]): 0.794 nM
Ki [6]: 10 nM

NC(=O)c1cccc([C@H]2C[C@H]3CC[C@@H](C2)N3CCN(CC2CCC(F)(F)CC2)C(=O)CO)c1
Papp [1]: 14 ×10⁻⁶ cm/s
Ki [2]: 0.251 nM
inhibition (Mus musculus [7]): Dose-dependent effect
ED50 (Mus musculus [7]; [19]): 4.4 mg/kg
inhibition (Mus musculus [8]): Dose-dependent effect
ED50 (Mus musculus [8]; [19]): 0.23 mg/kg
Selectivity Index (Mus musculus [9]): 147
inhibition (Mus musculus [10]): Dose-dependent effect
ED50 (Mus musculus [10]; [19]): 0.03 mg/kg
AUC(0-t) [11]: 1200 ng·h/mL
bioavailability [12]: 30%
Intrinsic activity (Mu-type opioid receptor [3]): -5%
Selectivity Index (Mus musculus [13]): 19
half-life at 3 µM [14]: 1.5 h
Ki (Mu-type opioid receptor [5]): 0.126 nM
Ki [6]: 12.6 nM
half-life at 3 µM [15]: 1.5 h
half-life [16]: 2 h
half-life at 3 µM [17]: 1.5 h
Cmax [18]: 390 ng/mL
